Measured values from PubChem BioAssay AID493091 (Sanford-Burnham Center for Chemical Genomics, 2011).
Out of some 340,000 compounds screened, about 3,000 (0.88%) were called active.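 Rule for the calls: active = inhibition above about 50% at 20 µM (limit read from the data); inactive = the rest.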 For the sample, actives were picked, then their nearest neighbours and some compounds at random.

Target: Carboxy-terminal domain RNA polymerase II polypeptide A small phosphatase 1 (Homo sapiens) (UniProt Q9GZU7)
Sequence (Q9GZU7 76-261 limits assumed): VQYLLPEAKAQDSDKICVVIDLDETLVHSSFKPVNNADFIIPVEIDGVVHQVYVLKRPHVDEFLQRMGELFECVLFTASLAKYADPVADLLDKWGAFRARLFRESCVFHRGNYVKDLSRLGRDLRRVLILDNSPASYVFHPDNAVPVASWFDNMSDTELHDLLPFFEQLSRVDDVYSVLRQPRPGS
Test: inhibition of human SCP1 dephosphorylation activity – biochemical, colorimetric, uHTS, primary screen (AID 493091);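 note: plate controls were DMSO wells with enzyme for no effect and wells lacking enzyme for full effect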
Settings: Recombinant Scp1, phosphopeptide, malachite green phosphate absorbance; at 20 µM; hits give high values
Procedure, shortened: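 Material: truncated SCP-1 phosphatase (76-261aa) / Buffer or medium: 50 mM Tris acetate pH 5.5, 0.005% Tween-20, 10 mM MgCl2 / Compound dosing: one concentration, 20 µM, with 1.0% DMSO / Incubation: 45 min room-temperature reaction, 5 min colour, 30 min stabiliser / Detection: colorimetric free-phosphate detection, absorbance 630 nm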

SMILES	inhibition
CNc1[nH]ncc1[N+](=O)[O-]	-7.97% (inactive)
CCOC(=O)N1CCN(C(=O)C2CC(c3ccc(F)cc3)=NO2)CC1 (stereo unspecified)	-0.41% (inactive)
Cc1c(Cl)cnc(NC(=O)COC(=O)c2ccc(S(=O)(=O)NCc3ccco3)cc2)c1Cl	61.6% (active)
COc1ccc(C(=O)NC(=S)Nc2ccccc2N2CCN(S(C)(=O)=O)CC2)cc1OC	-10.7% (inactive)
C[n+]1ccc(C(=O)NCc2ccccc2)cc1	92.7% (active)
CC1(C)CC(=O)C2=C(C1)NCN(CCCN1CCOCC1)C2	-1.79% (inactive)
O=C(O)COCC(=O)NCc1csc2ccc(Cl)cc12	11.2% (inactive)
Cc1ccnc(-n2sc3ccccc3c2=O)n1	70.8% (active)
Cc1nnc(SCC(=O)Nn2cnnc2)s1	-3.13% (inactive)
O=C(O)c1ccn(COc2ccc(Br)cc2)n1	-2.51% (inactive)
CC(C)(CNC(=O)CNC(=O)C1CCCCC1)N1CCOCC1	-8.57% (inactive)
O=C(C1CCCO1)N1CCN(S(=O)(=O)c2ccc(Br)cc2)CC1 (stereo unspecified)	-5.02% (inactive)
COc1ccc2cc(C3=CC(=O)C[C@H](c4ccc5c(c4)OCO5)C3)ccc2c1	-11% (inactive)
O=C(N/N=C/c1ccc2c(c1)OCO2)C(=O)N1CCCC1	-6.72% (inactive)
O=S(=O)(c1ccc(Br)c2ccccc12)N1CCOCC1	-7.33% (inactive)
CC(=O)OCCC(C)C	12.2% (inactive)
O=C(CN1CCN(c2ccc(Cl)cc2)CC1)NCc1cccs1	3.78% (inactive)
Cc1ccc2nc3c(cc(C(=O)NCCc4ccccc4)c(=N)n3CC3CCCO3)c(=O)n2c1 (stereo unspecified)	1.78% (inactive)
COCCNC(=O)C(OC(=O)c1cccs1)c1ccc(F)cc1 (stereo unspecified)	-8.1% (inactive)
COc1ccc(-c2ccc(CCC(=O)O)n2-c2ccc(O)cc2)cc1	-8.68% (inactive)
CC1CCN(C(=O)COC(=O)CCC(=O)c2cccs2)CC1	0.96% (inactive)
COc1ccc(C(=O)NCc2nnc(SCC(=O)NC3=NCCS3)n2C)cc1	-3.07% (inactive)
Cc1c(CCC(=O)N[C@@H](CC(C)C)C(=O)O)c(=O)oc2c(C)c3oc4c(c3cc12)CCCC4	-2.45% (inactive)
CCOC(=O)c1oc2c(CN3CCN(CCO)CC3)c(O)c(CC)cc2c(=O)c1-c1nc2ccccc2s1	-2.5% (inactive)
COc1ccc(C2=Nc3cc(C)ccc3OC2)cc1	-3.61% (inactive)
CCOC(=O)C1=C(C)c2ccccc2OC1(C)C(=O)OCC (stereo unspecified)	70.1% (active)

SMILES	inhibition
COC(=O)Cc1c(-c2[nH]c3ccccc3c2CC(=O)OC)[nH]c2ccccc12	-13.3% (inactive)
O=c1c(Cl)c(NCc2ccc(F)cc2Cl)cnn1C12CC3CC(CC(C3)C1)C2	17.9% (inactive)
CCOc1cc(C2/C(=C(/O)c3ccc(S(=O)(=O)N4CCCCC4)cc3)C(=O)C(=O)N2CCOC)ccc1O (stereo unspecified)	1.05% (inactive)
CCc1nnc(SCc2cccc(F)c2)nc1CC	-10.3% (inactive)
CCNC(=S)NCC	-5.72% (inactive)
Cc1ccc(S(=O)(=O)/N=S(\C)C(C)C)cc1 (stereo unspecified)	-1% (inactive)
CCOC(=O)CCc1c(C)c2ccc(OCc3nn[nH]n3)c(C)c2oc1=O	2.8% (inactive)
O=C(COC(=O)CCC(=O)c1cccs1)NCc1ccco1	96.1% (active)
CCn1cc(C(=O)N2CCN(C3CCCCC3)CC2)c2cc(OC)c(OC)cc2c1=O	0% (inactive)
O=C(NCCCNCc1ccccc1)c1ccc(/C=N/O)nc1	-4.62% (inactive)
Cc1ccc(OCCNC(=O)c2cccc(S(=O)(=O)N3CCN(Cc4ccccc4)CC3)c2)cc1	-10.4% (inactive)
COc1cccc2cc(-c3cc(=O)oc4cc(C)c(O)cc34)oc12	58.8% (active)
Cc1ccc(S(=O)(=O)CCC(=O)OCC(=O)NCCc2ccc(S(N)(=O)=O)cc2)cc1	-5.47% (inactive)
C[C@H](NC(=O)c1nc[nH]c1C(=O)NCC(=O)OC(C)(C)C)C(=O)OCc1ccccc1	-3.03% (inactive)
CCOCCCNC(=S)Nc1ccc2nc(N3CCN(CC)CC3)cc(C)c2c1	-1.55% (inactive)
Cc1ccc(/C=C/C(=O)Nc2ccc([N+](=O)[O-])c(NC(=O)/C=C/c3ccc(C)o3)c2)o1	53.2% (active)
COCCCn1c(Cc2csc(Nc3cccc(Cl)c3)n2)nnc1SCC(=O)OC1CCCCC1	58.9% (active)
Cn1nc(C(C)(C)C)c([N+](=O)[O-])c1C(N)=O	-0.65% (inactive)
CC(C)c1ccc(C(=O)NCCCc2ccccc2)cc1	-14.7% (inactive)
N#Cc1ccccc1CN1C(=O)S/C(=C/c2cccn2-c2cccc(C(=O)O)c2)C1=O	70.5% (active)
Cc1ccc(CNC(=O)CCNC(=O)Cn2ccc3ccccc3c2=O)cc1	-12.1% (inactive)
CCOC(=O)C1CCN(C(=O)C2CCCN(S(=O)(=O)c3ccc(OC)c(Cl)c3)C2)CC1 (stereo unspecified)	-4.52% (inactive)
Cc1ccc(S(=O)(=O)NCC(=O)N2CCOCCOCCOCCOCC2)cc1	-7.08% (inactive)
Cc1ccc(-c2noc(C3CCCN(C(=O)c4cccc(Cl)c4)C3)n2)o1 (stereo unspecified)	-1.22% (inactive)
CCn1cc(CN2CCC(C(=O)Nc3cccc(-c4cccc(Cl)c4)c3)CC2)c(C)n1	-4.7% (inactive)
